{"source": "paper PMC5659729", "about": "(Life sciences, 2017)", "key": {"[1]": {"test_system": "piroxicam-induced inflammatory bowel disease", "details": "cited from earlier work"}, "Swiss Webster mice": {"test_system": "Swiss Webster mice", "assay": "Diclofenac-induced gastric ulcers, ulcer index scoring", "assay_type": "in vivo"}, "[2]": {"test_system": "gastric mucosa of Swiss Webster mice", "assay": "Histopathological evaluation of stomach sections", "assay_type": "in vivo", "details": "DCF 100 mg/kg alone or after TPPU 0.1 mg/kg or OME 50 mg/kg"}, "[3]": {"assay": "Quantification of pH in gastric content", "assay_type": "in vivo, mice", "details": "DCF 100 mg/kg single dose; TPPU 0.1 mg/kg 7 days + DCF; omeprazole 50 mg/kg 5 days + DCF"}, "[4]": {"assay": "Quantification of drugs in plasma by LC-MS/MS", "assay_type": "in vivo, mice", "details": "for Alterations in blood levels when TPPU and DCF co-administered: TPPU 0.1 mg/kg/day + DCF 100 mg/kg"}, "TNF-α": {"test_system": "TNF-α", "assay": "Inflammatory marker in serum by ELISA", "assay_type": "in vivo, mice", "details": "for Level of TNF-α in serum versus DCF: pre-treatment TPPU 0.1 mg/kg or OME 50 mg/kg before DCF 100 mg/kg"}, "IL-6": {"test_system": "IL-6", "assay": "Inflammatory marker in serum by ELISA", "assay_type": "in vivo, mice", "details": "for Level of IL-6 in serum versus vehicle: DCF 100 mg/kg p.o. single dose; for Level of IL-6 in serum versus DCF: pre-treatment TPPU 0.1 mg/kg or OME 50 mg/kg before DCF 100 mg/kg", "outline": "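Blood without anticoagulant was collected at sacrifice 6 h post-dose and spun at 4 °C. Serum IL-6 was measured with a pre-coated mouse ELISA kit, in duplicate, n=3–4 animals, reported as mean ± SD.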"}, "gastric epithelial cells": {"test_system": "gastric epithelial cells", "assay": "TUNEL assay of gastric cell apoptosis", "assay_type": "in vivo, mice", "details": "for DCF-induced apoptosis of stomach epithelial cells (TUNEL) versus DCF: pre-treatment TPPU 0.1 mg/kg or OME 50 mg/kg before DCF 100 mg/kg"}, "TxB2/PGE2": {"test_system": "TxB2/PGE2", "assay": "PGE2 and TxB2 in plasma", "assay_type": "in vivo, mice", "details": "for Level of TxB2/PGE2 in plasma of DCF treated mice: TPPU 0.1 mg/kg or omeprazole 50 mg/kg + DCF 100 mg/kg"}, "COX": {"test_system": "COX", "assay": "PGE2 in stomach as marker of COX activity", "assay_type": "in vivo, mice", "details": "TPPU 0.1 mg/kg or OME 50 mg/kg + DCF 100 mg/kg"}, "[5]": {"details": "mice; cited from earlier work"}, "[6]": {"test_system": "DCF-induced intestinal ulcers", "details": "cited from earlier work"}, "recombinant mouse sEH": {"test_system": "recombinant mouse sEH", "details": "affinity purified recombinant mouse sEH; cited from earlier work"}, "[7]": {"details": "cited from earlier work"}, "[8]": {"details": "16 h after radioactive omeprazole administration; cited from earlier work"}, "CYP3A4": {"test_system": "CYP3A4", "details": "cited from earlier work"}}, "note": "pIC50: −log10 of the molar value. “Also recorded” adds a separate entry of the source.", "data": [{"smiles": "O=C(NC12CC3CC(CC(C3)C1)C2)N[C@H]1CC[C@H](Oc2ccc(C(=O)O)cc2)CC1", "note": "[t-AUCB, trans-4-[4-(3-adamantan-1-yl-ureido)-cyclohexyloxy]-benzoic acid]", "values": [{"measurement": "Effect on piroxicam-induced inflammatory bowel disease", "setting": "[1]", "value": "decrease piroxicam (a COX inhibitor)-induced inflammatory bowel disease"}]}, {"smiles": "O=C(O)Cc1ccccc1Nc1c(Cl)cccc1Cl", "note": "[Diclofenac, diclofenac sodium]", "values": [{"measurement": "Gastric ulcer score 18 h after dosing", "setting": "Swiss Webster mice; single DCF dose 100 mg/kg, 18 h", "value": "returned to normal levels"}, {"measurement": "Histopathological observation of gastric mucosa", "setting": "[2]", "value": "ulceration was observed"}, {"measurement": "Effect on pH of stomach (gastric content)", "setting": "[3]", "value": "did not alter the pH of stomachs"}, {"measurement": "concentration at 6 h", "setting": "[4]; Swiss Webster, mouse, plasma, oral, Mean plasma concentration of DCF, mice that received DCF or DCF + TPPU", "value": 4000, "unit": "ng/mL"}, {"measurement": "Alterations in blood levels when TPPU and DCF co-administered", "setting": "[4]", "value": "not observed"}, {"measurement": "Mean plasma concentration of diclofenac, diclofenac only versus DCF + OME", "setting": "[4]; difference not significant, n=4", "value": "approximately 2 times"}, {"measurement": "Level of TNF-α in serum versus vehicle", "setting": "TNF-α; DCF 100 mg/kg p.o. single dose", "value": "significant increase (p < 0.05); also recorded: increased level of TNF-α significantly"}, {"measurement": "Level of IL-6 in serum versus vehicle", "setting": "IL-6", "value": "increased levels of IL-6 significantly"}, {"measurement": "Level of IL-6 in serum versus vehicle", "setting": "IL-6; listed as DCF", "value": "significant increase (p < 0.05)"}, {"measurement": "Apoptosis of stomach epithelial cells (TUNEL positive cells) versus vehicle", "setting": "gastric epithelial cells; DCF 100 mg/kg, listed as DCF", "value": "increased apoptosis significantly"}, {"measurement": "Levels of TxB2/PGE2 in plasma versus vehicle", "setting": "TxB2/PGE2; DCF 100 mg/kg", "value": "significantly decreased"}, {"measurement": "Levels of PGE2 in plasma versus vehicle", "setting": "TxB2/PGE2; data not shown", "value": "not statistically (data not shown) different"}, {"measurement": "Level of TxB2 in plasma", "setting": "TxB2/PGE2; mice treated with only DCF, level of detection 20 pM", "value": "< 20", "unit": "pM"}]}, {"smiles": "CCC(=O)N1CCC(NC(=O)Nc2ccc(OC(F)(F)F)cc2)CC1", "note": "[TPPU, N-[1-(1-oxopropyl)-4-piperidinyl]-N′-[4-(trifluoromethoxy)phenyl)-urea]", "values": [{"measurement": "Histopathological observation of gastric mucosa", "setting": "[2]", "value": "Ulceration was minimal"}, {"measurement": "Alterations in blood levels when TPPU and DCF co-administered", "setting": "[4]", "value": "[…]"}, {"measurement": "Level of TNF-α in serum versus DCF", "setting": "TNF-α", "value": "normalized the level of these cytokines; also recorded: decreased level of TNF-α significantly"}, {"measurement": "Level of IL-6 in serum versus DCF", "setting": "IL-6", "value": "normalized the level of these cytokines; also recorded: decreased level of IL-6 significantly"}, {"measurement": "DCF-induced apoptosis of stomach epithelial cells (TUNEL) versus DCF", "setting": "gastric epithelial cells", "value": "decreased DCF-induced apoptosis of gastric cells; also recorded: decreased apoptosis significantly"}, {"measurement": "Effect on COX activity in stomach (level of PGE2) of DCF treated mice", "setting": "COX", "value": "did not increase the activity of COX"}, {"measurement": "Level of TxB2/PGE2 in plasma of DCF treated mice", "setting": "TxB2/PGE2", "value": "increased the level of TxB2/PGE2"}, {"measurement": "Oral availability", "setting": "[5]", "value": "high oral availability"}, {"measurement": "Effect on DCF-induced intestinal ulcers", "setting": "[6]", "value": "decreased DCF-induced intestinal ulcers"}, {"measurement": "pIC50", "setting": "recombinant mouse sEH", "value": "[…]"}]}, {"smiles": "COc1ccc2[nH]c([S+]([O-])Cc3ncc(C)c(OC)c3C)nc2c1", "note": "(stereo not shown) [Omeprazole]", "values": [{"measurement": "Incidence of ulceration relative to TPPU + DCF treated animals", "setting": "Swiss Webster mice; OME 50 mg/kg + DCF 100 mg/kg versus TPPU 0.1 mg/kg + DCF", "value": "higher"}, {"measurement": "Histopathological observation of gastric mucosa", "setting": "[2]", "value": "minimized gastric erosion"}, {"measurement": "Level of TNF-α in serum versus DCF", "setting": "TNF-α; listed as OME", "value": "normalized the level of these cytokines"}, {"measurement": "Level of IL-6 in serum versus DCF", "setting": "IL-6; listed as OME", "value": "normalized the level of these cytokines"}, {"measurement": "DCF-induced apoptosis of stomach epithelial cells (TUNEL) versus DCF", "setting": "gastric epithelial cells; listed as OME", "value": "decreased apoptosis significantly"}, {"measurement": "Effect on COX activity in stomach (level of PGE2) of DCF treated mice", "setting": "COX", "value": "did not increase the activity of COX"}, {"measurement": "Level of TxB2/PGE2 in plasma of DCF treated mice", "setting": "TxB2/PGE2", "value": "increased the level of TxB2/PGE2"}, {"measurement": "Half-life monitored in the blood", "setting": "[7]", "value": "5 to 15", "unit": "min"}, {"measurement": "Radioactivity of the stomach relative to blood", "setting": "[8]", "value": 100, "unit": "times"}, {"measurement": "Effect on activity of CYP3A4", "setting": "CYP3A4", "value": "increase activity of CYP3A4"}]}]}
